Test results as given in ChEMBL document CHEMBL4196159 (ACS Med Chem Lett, 2018).
Values after ≈ are worked out from the molar mass of the structure shown.

Tests used:
physchem [1] = conditions: octanol/buffer, pH 7.4
in vitro [2] = conditions: human, liver microsomes
physchem [3] = conditions: phosphate buffer, pH 7.4
in vitro [4] = conditions: rat, hepatocytes
[5] = Volume of distribution in Beagle dog at 1 mg/kg, iv administered as bolus dose or 2 mg/kg, po; type: ADME, organism-based, Canis lupus familiaris; conditions: in vivo
In short: (§1)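 Male Han Wistar rats and male Beagle dogs, at least n = 2. Compound given at 1 mg/kg i.v. Parameters derived from plasma concentrations.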

[6] = Oral bioavailability in Beagle dog at 2 mg/kg; type: ADME, organism-based, Canis lupus familiaris; conditions: in vivo
[7] = Volume of distribution in Han Wistar rat at 1 mg/kg, iv administered as bolus dose or 2 mg/kg, po; type: ADME, organism-based; conditions: in vivo
In short: as §1

[8] = Clearance in Han Wistar rat at 1 mg/kg, iv administered as bolus dose or 2 mg/kg, po; type: ADME, organism-based; conditions: in vivo
In short: as §1

[9] = Clearance in Beagle dog at 1 mg/kg, iv administered as bolus dose or 2 mg/kg, po; type: ADME, organism-based, Canis lupus familiaris; conditions: in vivo
In short: as §1

[10] = Intrinsic clearance in human cryopreserved hepatocytes assessed per million cells at 1 uM measured after 30 mins by HPLC analysis; type: ADME, cell-based, Hepatocyte; conditions: read-out: CLH
In short: (§2)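 Intrinsic clearance (Clint) measured in fresh dog hepatocytes or cryopreserved human hepatocytes.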

[11] = Terminal half life in Beagle dog at 1 mg/kg, iv administered as bolus dose; type: ADME, organism-based, Canis lupus familiaris; conditions: in vivo, read-out: beta t1/2 (converted)
In short: as §1

[12] = Intrinsic clearance in dog hepatocytes assessed per million cells at 1 uM measured after 30 mins by HPLC analysis; type: ADME, cell-based, Canis lupus familiaris, Hepatocyte; conditions: read-out: CLH
In short: as §2

[13] = Oral bioavailability in Han Wistar rat at 2 mg/kg; type: ADME, organism-based; conditions: in vivo
[14] = Terminal half life in Han Wistar rat at 1 mg/kg, iv administered as bolus dose; type: ADME, organism-based; conditions: in vivo, read-out: beta t1/2 (converted)
In short: as §1

[15] = Volume of distribution at steady state in rat at 0.5 mg/kg, iv or 1 mg/kg, po; type: ADME, organism-based; conditions: in vivo, read-out: Vdss
In short: (§3)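 Rats dosed 0.5 mg/kg i.v. and 1 mg/kg orally. Pharmacokinetic parameters taken from plasma levels.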

[16] = Clearance in rat at 0.5 mg/kg, iv or 1 mg/kg, po; type: ADME, organism-based; conditions: in vivo
In short: as §3

[17] = Oral bioavailability in rat at 1 mg/kg; type: ADME, organism-based; conditions: in vivo
In short: as §3

Mus musculus = experiment: Time at which plasma concentration stays above in-vitro cellular IC50 for ATM autophosphorylation at Ser1981 residue in human HT-29 cells in mouse at 10 mg/kg, po; type: ADME, organism-based; conditions: in vivo
In short: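 Mice given 10 mg/kg orally. Free plasma concentration over time compared with the in vitro cellular ATM IC50.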
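Wherever logD is given: Shake-flask partitioning between octanol and buffer, equilibrated for 30 min before measurement.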

Structure (SMILES)	logD at 0.5 h (physchem [1])	microsomal CLint at 0.5 h, 1 µM (in vitro [2])	solubility thermodynamic at 24 h (physchem [3])	hepatocyte CLint at 0.5 h, 1 µM (in vitro [4])	other results
C[C@H](Nc1c(C(N)=O)nnc2ccc(-c3ccc(OCCCN4CCCC4)nc3)cc12)c1ccn(C)n1	1.8	10 µL/min/mg	490 µM (≈ 245 µg/mL)	4.6 µL/min/1e6 cells	–
C[C@H](Nc1c(C(N)=O)nnc2ccc(-c3ccc(OCCCN(C)C)nc3)cc12)c1ccn(C)n1	1.7	10 µL/min/mg	65 µM (≈ 30.8 µg/mL)	7 µL/min/1e6 cells	–
COCc1ccc(-c2ccc3nnc(C(N)=O)c(N[C@@H](C)c4ccn(C)n4)c3c2)cn1	3	14 µL/min/mg	76 µM (≈ 31.7 µg/mL)	4.9 µL/min/1e6 cells	–
Cc1cn(C)nc1[C@H](C)Nc1c(C(N)=O)nnc2ccc(-c3ccc(OCCCN(C)C)nc3)cc12	2.1	27 µL/min/mg	290 µM (≈ 142 µg/mL)	12 µL/min/1e6 cells	–
COCc1ccc(-c2cc3c(N[C@@H](C)c4ccn(C)n4)c(C(N)=O)cnc3cc2F)cn1	–	15 µL/min/mg	–	–	–
COCc1ccc(-c2ccc3nnc(C(N)=O)c(N[C@@H](C)c4nn(C)cc4C)c3c2)cn1	2.8	31 µL/min/mg	8 µM (≈ 3.45 µg/mL)	18 µL/min/1e6 cells	–
CNC(=O)c1nnc2ccc(-c3ccc(OCCCN(C)C)nc3)cc2c1N[C@@H](C)c1nn(C)cc1C	2.3	33 µL/min/mg	620 µM (≈ 312 µg/mL)	6.7 µL/min/1e6 cells	–
Cc1cn(C)nc1[C@H](C)Nc1c(C(N)=O)nnc2ccc(-c3ccc(OCCCN4CCCC4)nc3)cc12	2.1	40 µL/min/mg	510 µM (≈ 262 µg/mL)	8.1 µL/min/1e6 cells	–

Now from value to molecule, other results behind:

logD at 0.5 h (physchem [1])	microsomal CLint at 0.5 h, 1 µM (in vitro [2])	solubility thermodynamic at 24 h (physchem [3])	hepatocyte CLint at 0.5 h, 1 µM (in vitro [4])	Structure (SMILES)	other results
3	42 µL/min/mg	34 µM (≈ 14.8 µg/mL)	5.8 µL/min/1e6 cells	CNC(=O)c1nnc2ccc(-c3ccc(COC)nc3)cc2c1N[C@@H](C)C1CCOCC1	–
1.9	28 µL/min/mg	870 µM (≈ 416 µg/mL)	3.4 µL/min/1e6 cells	C[C@H](Nc1c(C(N)=O)nnc2ccc(-c3ccc(OCCCN(C)C)nc3)cc12)C1CCOCC1	Vd [5]: 20 L/kg; bioavailability [6]: 43%; Vd [7]: 5.5 L/kg; clearance [8]: 25 mL/min/kg; clearance [9]: 49 mL/min/kg; hepatocyte CLint at 1 µM [10]: 2.8 µL/min/1e6 cells; half-life [11]: 6.2 h; hepatocyte CLint at 1 µM [12]: 5.1 µL/min/1e6 cells; bioavailability [13]: 26%; half-life [14]: 4.1 h
2.7	33 µL/min/mg	> 1000 µM	5.6 µL/min/1e6 cells	COCc1ccc(-c2ccc3nnc(C(N)=O)c(N[C@@H](C)C4CCOCC4)c3c2)cn1	Vd [15]: 0.7 L/kg; clearance [16]: 21 mL/min/kg; bioavailability [17]: 56%
2	18 µL/min/mg	> 1000 µM	4.2 µL/min/1e6 cells	C[C@H](Nc1c(C(N)=O)nnc2ccc(-c3ccc(NCCN(C)C)nc3)cc12)C1CCOCC1	–
1.9	25 µL/min/mg	910 µM (≈ 419 µg/mL)	13 µL/min/1e6 cells	C[C@H](Nc1c(C(N)=O)nnc2ccc(-c3ccc(OCCN(C)C)nc3)cc12)c1ccn(C)n1	–
1.9	23 µL/min/mg	620 µM (≈ 313 µg/mL)	1.9 µL/min/1e6 cells	C[C@H](Nc1c(C(N)=O)nnc2ccc(-c3ccc(OCCCN4CCCC4)nc3)cc12)C1CCOCC1	–
–	26 µL/min/mg	–	< 5.3 µL/min/1e6 cells	COCc1ccc(-c2ccc3ncc(C(N)=O)c(N[C@@H](C)C4CCOCC4)c3c2)cn1	–
2.3	22 µL/min/mg	880 µM (≈ 434 µg/mL)	5.7 µL/min/1e6 cells	CNC(=O)c1nnc2ccc(-c3ccc(OCCCN(C)C)nc3)cc2c1N[C@@H](C)C1CCOCC1	Vd [5]: 14 L/kg; bioavailability [6]: 35%; Vd [7]: 2.8 L/kg; clearance [8]: 7.8 mL/min/kg; clearance [9]: 48 mL/min/kg; Time (Mus musculus): > 12 h; hepatocyte CLint at 1 µM [10]: 4.1 µL/min/1e6 cells; half-life [11]: 4.7 h; hepatocyte CLint at 1 µM [12]: 8.8 µL/min/1e6 cells; bioavailability [13]: 41%; half-life [14]: 5.6 h
2.5	26 µL/min/mg	990 µM (≈ 474 µg/mL)	4.8 µL/min/1e6 cells	CNC(=O)c1nnc2ccc(-c3ccc(OCCN(C)C)nc3)cc2c1N[C@@H](C)C1CCOCC1	–
